Test results reported in ChEMBL document CHEMBL3352437, “Novel 3,5-bis(arylidene)-4-oxo-1-piperidinyl dimers: structure-activity relationships and potent antileukemic and antilymphoma cytotoxicity” (Eur J Med Chem, 2014).
pIC50: −log10 of the molar value.

Legend:
CCRF-CEM [1] = assay: Antiproliferative activity against human CEM cells after 72 hrs by coulter counting analysis; type: functional, cell-based
Outline: (§1)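 Cells exposed to a range of concentrations in RPMI 1640 at 37°C for 72 h. Surviving cells counted by Coulter counter. IC50 taken from concentration-response curves, mean ± SD of at least three independent experiments.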

HeLa = assay: Antiproliferative activity against human HeLa cells after 72 hrs by coulter counting analysis; type: functional, cell-based; outline: as §1
[2] = Antiproliferative activity against human Molt4/C8 cells after 72 hrs by coulter counting analysis; type: functional, cell-based; conditions: MOLT-4, 72 h; outline: as §1
L1210 = assay: Antiproliferative activity against mouse L1210 cells after 72 hrs by coulter counting analysis; type: functional, cell-based; conditions: L1210, 72 h
MCF7 = assay: Cytotoxicity against human MCF7 cells assessed as dead cells at 1 uM after 24 hrs; type: functional
Outline: (§2)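 Dienones added as DMSO solutions to cells in RPMI medium and incubated 24 h at 37°C. Cytotoxicity was scored as cell-membrane disruption by propidium iodide staining and expressed as percentage of dead cells, averaged over three independent experiments.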

[3] = Cytotoxicity against human NCI60 cells assessed as inhibition of tumor growth after 24 hrs; type: functional, cell-based; conditions: NCI60, 24 h
HS27 = assay: Cytotoxicity against human HS27 cells assessed as dead cells at 1 uM after 24 hrs; type: cell-based; conditions: hs27, 24 h
Outline: (§3)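 Compounds added from DMSO solutions to cells in medium (RPMI; DMEM for Hs-27 fibroblasts) and incubated 24 h at 37°C. Membrane disruption scored by propidium iodide uptake. Result is percentage of dead cells, average of three independent experiments.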

YT = assay: Cytotoxicity against human YT cells assessed as dead cells at 1 uM after 24 hrs; type: functional; outline: as §2
CCRF-CEM [4] = assay: Cytotoxicity against human CEM cells assessed as dead cells at 1 uM after 24 hrs; type: functional; outline: as §2
[5] = Cytotoxicity against human 22Rvl cells assessed as dead cells at 1 uM after 24 hrs; type: functional; outline: as §2
LAPC4 = assay: Cytotoxicity against human LAPC4 cells assessed as dead cells at 1 uM after 24 hrs; type: functional; outline: as §2
[6] = Cytotoxicity against human SupT1 cells assessed as dead cells at 1 uM after 24 hrs; type: functional, SUP-T1; outline: as §2
SR = assay: Antileukemic activity against human SR cells assessed as inhibition of tumor growth after 24 hrs; type: functional, cell-based
[7] = Cytotoxicity against human MCF10A cells assessed as dead cells at 1 uM after 24 hrs; type: cell-based; conditions: mcf-10a; outline: as §3
HCC70 = assay: Cytotoxicity against human HCC70 cells assessed as dead cells at 1 uM after 24 hrs; type: functional; outline: as §2
[8] = Antileukemic activity against human RPMI8226 cells assessed as inhibition of tumor growth after 24 hrs; type: functional, cell-based; conditions: rpmi-8226
SW-620 = assay: Cytotoxicity against human SW620 cells assessed as inhibition of tumor growth after 24 hrs; type: functional, cell-based; conditions: SW-620, 24 h
[9] = Cytotoxicity against human MOLT3 cells assessed as dead cells at 1 uM after 24 hrs; type: functional, MOLT-3; outline: as §2
[10] = Cytotoxicity against human NALM6 cells assessed as dead cells at 1 uM after 24 hrs; type: functional, NALM-6; outline: as §2
[11] = Cytotoxicity against human MDA231 cells assessed as dead cells at 1 uM after 24 hrs; type: functional, MDA-MB-231; outline: as §2
K562 = assay: Antileukemic activity against human K562 cells assessed as inhibition of tumor growth after 24 hrs; type: functional, cell-based; conditions: K562, 24 h
KM12 = assay: Cytotoxicity against human KM12 cells assessed as inhibition of tumor growth after 24 hrs; type: functional, cell-based; conditions: KM12, 24 h
Raji = assay: Cytotoxicity against human Raji cells assessed as dead cells at 1 uM after 24 hrs; type: functional; outline: as §2
COLO 205 = assay: Cytotoxicity against human COLO205 cells assessed as inhibition of tumor growth after 24 hrs; type: functional, cell-based; conditions: COLO 205, 24 h
Jurkat = assay: Cytotoxicity against human Jurkat cells assessed as dead cells at 1 uM after 24 hrs; type: functional; outline: as §2
[12] = Cytotoxicity against human HuT-102 cells assessed as dead cells at 1 uM after 24 hrs; type: functional; outline: as §2
Ramos = assay: Cytotoxicity against human Ramos cells assessed as dead cells at 1 uM after 24 hrs; type: functional; outline: as §2
HL-60(TB) = assay: Antileukemic activity against human HL-60(TB) cells assessed as inhibition of tumor growth after 24 hrs; type: functional, cell-based; conditions: HL-60, 24 h
BJAB = assay: Cytotoxicity against human BJAB cells assessed as dead cells at 1 uM after 24 hrs; type: functional; outline: as §2
HCC 2998 = assay: Cytotoxicity against human HCC2998 cells assessed as inhibition of tumor growth after 24 hrs; type: functional, cell-based; conditions: HCC 2998, 24 h
EL4 = assay: Cytotoxicity against mouse EL4 cells assessed as dead cells at 1 uM after 24 hrs; type: functional; outline: as §2
[13] = Cytotoxicity against human HCT15 cells assessed as inhibition of tumor growth after 24 hrs; type: functional, cell-based; conditions: HCT-15, 24 h

Structure (SMILES)	pIC50 (CCRF-CEM [1])	pIC50 (HeLa)	pIC50 [2]	pIC50 (L1210)	pIC50 [3]	pIC50 (SR)	pIC50 [8]	pIC50 (SW-620)	pIC50 (K562)	pIC50 (KM12)	pIC50 (COLO 205)	pIC50 (HL-60(TB))	pIC50 (HCC 2998)	pIC50 [13]	other results
CN(C)c1ccc(/C=C2\CN(C(=O)C(=O)N3C/C(=C\c4ccc(N(C)C)cc4)C(=O)/C(=C/c4ccc(N(C)C)cc4)C3)C/C(=C\c3ccc(N(C)C)cc3)C2=O)cc1	3.56	< 3.30	3.36	3.53											
O=C1/C(=C\c2ccccc2)CN(CCCN2C/C(=C\c3ccccc3)C(=O)/C(=C/c3ccccc3)C2)C/C1=C\c1ccccc1	5.60	5.26	5.84	5.53	6.72	7.40	7.40	7.22	7.40	6.80	6.72	6.60	6.74	6.70	Activity (MCF7): 43.5%; Activity (HS27): 2.9%; Activity (YT): 6.6%; Activity (CCRF-CEM [4]): 64.5%; Activity [5]: 1.7%; Activity (LAPC4): 5.7%; Activity [6]: 21.2%; Activity [7]: 19.4%; Activity (HCC70): 4.3%; Activity [9]: 27.4%; Activity [10]: 49.2%; Activity [11]: 20.1%; Activity (Raji): 31.9%; Activity (Jurkat): 76.3%; Activity [12]: 10%; Activity (Ramos): 82.1%; Activity (BJAB): 39.4%; Activity (EL4): 65.3%
O=C1/C(=C\c2ccc(O)cc2)CN(C(=O)CC(=O)N2C/C(=C\c3ccc(O)cc3)C(=O)/C(=C/c3ccc(O)cc3)C2)C/C1=C\c1ccc(O)cc1					5.78	6.34	6.46	6.12	6.28	6.16	5.78	5.76	5.76	5.93	
COc1cc(/C=C/C(=O)CC(=O)/C=C/c2ccc(O)c(OC)c2)ccc1O [CURCUMIN]	5.09	4.67	5.19	4.82											
O=C1/C(=C\c2ccc(Cl)c(Cl)c2)CN(C(=O)CC(=O)N2C/C(=C\c3ccc(Cl)c(Cl)c3)C(=O)/C(=C/c3ccc(Cl)c(Cl)c3)C2)C/C1=C\c1ccc(Cl)c(Cl)c1	4.30	4.40	4.63	4.52											
O=C1/C(=C\c2ccccc2)CN(C(=O)CC(=O)N2C/C(=C\c3ccccc3)C(=O)/C(=C/c3ccccc3)C2)C/C1=C\c1ccccc1	6.70	6.04	7.14	5.91	6.62	7.52	6.89	7.30	7.30	6.89	6.80	6.54	6.77	6.77	
N[C@@H](Cc1ccc(N(CCCl)CCCl)cc1)C(=O)O [MELPHALAN]	5.84	5.77	5.55	5.31	4.72	5.49	4.55	4.57	3.71	4.24	4.49	6.42	4.28		
